KCNK9 inh: blocks the human KCNK9 two-pore domain potassium channel; 310,000 tested, 1.2% active; Q9NPC2; B-score at 10 µM; HEK293 KCNK9, FluxOR thallium flux fluorescence; hits give low values;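 active = ratio B-score over 3 SD below the library mean, with starting fluorescence within 5 SD of its mean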;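 also: negative B-score means less thallium flux so channel inhibition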
Target sequence (Q9NPC2 whole entry, looked up, the tested form may be a part): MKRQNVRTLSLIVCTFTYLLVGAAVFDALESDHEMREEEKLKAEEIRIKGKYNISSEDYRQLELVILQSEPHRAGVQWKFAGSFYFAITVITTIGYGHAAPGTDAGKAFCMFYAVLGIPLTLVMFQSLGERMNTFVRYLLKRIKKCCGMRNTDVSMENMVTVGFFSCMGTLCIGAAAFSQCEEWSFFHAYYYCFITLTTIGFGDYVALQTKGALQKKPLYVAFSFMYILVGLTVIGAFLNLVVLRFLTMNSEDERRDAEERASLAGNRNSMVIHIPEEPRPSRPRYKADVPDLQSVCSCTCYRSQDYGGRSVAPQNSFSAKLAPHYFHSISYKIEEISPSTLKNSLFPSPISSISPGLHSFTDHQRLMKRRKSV
KCNK3 block: human KCNK3 channel inhibition, primary screen | CHO-KCNK3 thallium flux, FluxOR fluorescence; hits give low values | AID 602410 | O14649 | B-score at 10 µM | 340,000 tested, 0.84% active;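 active = B-score under library mean minus 4 SD, starting fluorescence ratio at most library mean plus 5 SD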;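 also: more negative B-score means stronger inhibition of thallium flux through KCNK3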
hERG rescue: shields human hERG channel from block by proarrhythmic agents. 310,000 tested, 0.51% active. CHO-hERG, FluxOR thallium flux, dofetilide IC70 present. AID 1511. Q12809. activation (rescue from dofetilide block), less the hit threshold, % at 10 µM;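 active = activation above the mean of controls blocked by dofetilide plus 5 SD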;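 also: thallium influx through hERG after potassium depolarization seen as dye fluorescence rise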
KCNQ1 pot: potentiators or activators of human KCNQ1 potassium channel. P51787. CHO-K1 KCNQ1, thallium flux FluxOR fluorescence; hits give high values. 310,000 tested, 0.35% active. B-score at 10 µM;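 active = fluorescence ratio B-score, a plate-corrected score, at least three library SD, with initial intensity B-score within 5 SD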
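assay system = KCNQ1-transfected CHO-K1 cells | medium = assay buffer with matched DMSO | probe or stimulus = depolarizing K+/Tl+ stimulus, K2SO4 and Tl2SO4 each 12.5 mM in 5x stock | dosing = single dose | incubation = dye 90 min, compound 20 min, room temperature | detection = kinetic FluxOR fluorescence, 10 s baseline plus 110 s post-stimulus | evaluation = ratio B score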
KCNQ1 block: inhibitors of human KCNQ1 potassium channel. CHO-K1 KCNQ1, FluxOR thallium flux fluorescence; hits give high values. B-score at 10 µM. 310,000 tested, 1.3% active. P51787;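 active = compounds whose thallium flux B-score, printed positive for inhibition, exceeds three library SD while starting fluorescence stays within three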;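 also: channel opened by potassium depolarization with thallium stimulus after 20 min compound exposure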
Kir21 inh: Kir2.1 (mouse) channel inhibition; P35561; HEK293-Kir2.1, FluxOR thallium flux fluorescence; hits give low values; B-score at 10 µM; 310,000 tested, 0.85% active; AID 1672;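 active = fluorescence ratio B-score at or below minus 3 SD of library scores, with starting-brightness B-score within 2 SD, cut at about -4.2 in these data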;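 also: channel flux triggered by added potassium and thallium sulfate stimulus; B-score of peak minus minimum fluorescence over baseline after thallium stimulus; more negative B-score means stronger Kir2.1 block with less thallium influx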
An asterisk follows results filed as active; i = inactive; x = no result shown. Most compounds without a hit are left out; they make up all but 3.8% or so of the library.

SMILES | KCNK9 inh | KCNK3 block | hERG rescue | KCNQ1 pot | KCNQ1 block | Kir21 inh
CCCCNC(=S)NC(=O)c1ccc([N+](=O)[O-])cc1 | i | i | -2 | 10* | i | -0.79
CCn1c(-c2cc(-c3ccc(C)cc3)nc3ccccc23)n[nH]c1=S | i | i | -1 | i | i | 0.04
CC1(C)Nc2ccc(O)cc2-c2c1ssc2=S | i | i | -8 | i | i | -12*
O=C(CNC(=O)Cc1ccccc1)NCC(=O)OCc1ccccc1 | i | i | -1 | i | i | -0.14
CCCn1nc(C(=O)NCc2ccc3c(c2)OCO3)c2ccccc2c1=O | i | -8.9* | -14 | i | i | 1.4
O=C(CN1C(=O)NC2(CCc3ccccc32)C1=O)NCC(=O)Nc1ccc(F)cc1 (stereo not drawn) | x | i | x | x | x | x
[O-]C1=N[N+](=C(c2ccccc2)c2ccccc2)C1 | x | i | x | x | x | x
CCCOc1ccc(S(=O)(=O)NCCN2CCOCC2)c2ccccc12 | i | i | -3 | i | i | -4.4*
O=C(CC(O)(CC(=O)OCc1ccccc1)C(=O)OCc1ccccc1)OCc1ccccc1 | x | i | x | x | x | x
Cc1ccc(NC(=S)NCCc2c[nH]c3ccccc23)c(C)c1 | i | i | -9 | i | i | -7.3*
Cc1ccc(S(=O)(=O)N2CCN=C2SCc2cccnc2)cc1 | i | i | -3 | i | i | -4.8*
CC(C)(C)c1ccccc1OCCOCCN1CCCCCC1 | i | i | -18 | i | i | 0.27
COc1ccccc1OCCSc1nc2ccccc2n1CCC(=O)O | i | i | -6 | i | i | 1.7
CN(c1ccccc1)c1ccc(/C=C/[N+](=O)[O-])cc1 | i | i | -5 | i | i | -11*
COc1ccc(NC(=S)N/N=C/c2cccn2Cc2ccc(F)cc2Cl)cc1 | i | i | -5 | i | i | 0.93
O=C(CSCc1cccc(Cl)c1)Nc1ccccc1-c1ccccc1 | i | i | -2 | i | i | -5.7*
COc1ccc(-c2[nH]c(-c3ccc(C(=O)O)cc3)nc2-c2ccccc2)cc1 | i | i | -10 | i | i | -0.09
COc1ccc(CCNCC(O)Cn2c3ccccc3c3ccccc32)cc1OC (stereo not drawn) | i | i | -32 | i | i | -10*
O=C(COC(=O)CCNS(=O)(=O)c1cccs1)Nc1ccccc1 | x | i | x | x | x | x
COc1cccc(N(CC(=O)NC2CC3CCC2C3)S(=O)(=O)c2ccccc2)c1 (stereo not drawn) | i | i | -8 | i | i | -0.11
Cc1ccc(S(=O)(=O)c2cccc(S(=O)(=O)N3CCOCC3)c2)cc1S(=O)(=O)N1CCOCC1 | i | i | -12 | i | i | 2.1
CCCC(=O)c1ccc(-c2ccccc2)cc1 | -7.4* | i | -1 | i | i | 0.01
COc1ccccc1Nc1nc(-c2sc(NC(=O)c3cccc(Cl)c3)nc2C)cs1 | i | x | -8 | i | i | -2.9
CCc1nnc(NC(=O)c2cc(S(=O)(=O)N(C)c3ccc(OC)cc3)ccc2Cl)s1 | i | i | -12 | i | i | 1.8
c1ccc(Nc2ncnc3sc4c(c23)CCC4)cc1 | i | i | 5.2* | i | i | 0.92
SMILES | KCNK9 inh | KCNK3 block | hERG rescue | KCNQ1 pot | KCNQ1 block | Kir21 inh
COc1ccc(S(=O)(=O)N2CCc3cc4c(cc3C2C)OCCCO4)cc1 (stereo not drawn) | i | i | -5 | i | i | -4.4*
COc1ccc(OC)c(NC(=O)CN(C)CC(=O)Nc2ccccc2Cl)c1 | i | i | 0 | i | i | 0.34
Cc1ccc(S(=O)(=O)NCc2ccc(C(=O)N3CCN(Cc4ccccc4)CC3)cc2)cc1 | i | -9.3* | -4 | i | i | 0.17
O=C(NCCc1ccc(Cl)cc1)C1CCCO1 (stereo not drawn) | i | i | -8 | i | i | 0.9
Cc1ccccc1NC(=O)NC1(C(=O)N2CCN(C)CC2)CCCCC1 | i | i | -8 | i | i | -0.07
COc1ccc(C(=O)N2CCCN(C)CC2)cc1S(=O)(=O)N(C)Cc1ccccc1 | x | i | x | x | x | x
CCCOP(=O)(OCCC)C(Nc1ccc(C(=O)O)cc1)c1ccccc1 (stereo not drawn) | i | i | -3 | i | i | -0.47
COc1ccc(C(c2c[nH]c3ccccc23)c2c[nH]c3ccccc23)cc1O | i | i | -5 | i | 7* | 0.96
CCOC(=O)CN1C(=O)/C(=C/c2ccccc2Br)Oc2ccccc21 | i | i | -5 | i | i | -0.46
O=[N+]([O-])c1ccc(OC(F)F)c(/C=N/n2cnnc2)c1 | i | i | -12 | i | i | -0.15
Cc1ccc2c(=O)c(C(=O)NCc3cccs3)c[nH]c2c1 | i | i | 4.8* | i | i | -0.41
C=CCNCc1cccn1-c1sc2c(c1C#N)CCCC2 | i | i | -8 | i | i | -2.1
O=C(CNC(=S)N(Cc1ccccc1)Cc1cccnc1)NC1CCCC1 | i | i | -11 | i | i | -0.57
COc1ccccc1OCCC(=O)Nc1cccc(S(=O)(=O)N2CCOCC2)c1 | x | i | x | x | x | x
CC(C)NC1=C(Cl)C(=O)c2ccccc2C1=O | i | i | 4.9* | i | i | -0.96
CCOc1ccc(C(=O)Nc2ccccc2C(=O)O)cc1 | i | i | 7.5* | i | i | -1.1
O=C(N/N=C/c1ccccn1)c1cccc(NC(=O)c2ccccc2Cl)c1 | i | i | -4 | i | i | 0.74
CCN(CC1COc2ccccc2O1)S(=O)(=O)c1ccc(C)cc1 (stereo not drawn) | i | i | -12 | i | i | -4.8*
COc1ccc(CNC(=O)c2sc3nc4c(c(C(F)(F)F)c3c2N)CCC4)cc1 | i | x | -9 | i | i | -5.1*
O=c1cc(-c2ccc(Cl)cc2)nc(N2CCN(c3ccccc3)CC2)[nH]1 | -7.2* | i | -6 | i | i | -1
COc1ccc(CC(=O)Nc2ccccc2N2CCCCC2)cc1OC | i | i | -13 | i | i | -6.2*
Cc1onc(-c2c(F)cccc2Cl)c1C(O)c1ccc(F)cc1 (stereo not drawn) | i | i | -5 | i | i | -4.4*
C/C(=N\NC(N)=S)c1cc(-c2ccccc2)c(-c2ccccc2)s1 | -8* | i | -11 | i | i | 0.05
C=CCn1c(C)cc(-c2csc(NCC)n2)c1C | i | i | -12 | i | 6* | -0.3
